Columns and labels:
[1] = Inhibition of HCV full-length NS5B polymerase; set-up: species or system Hepacivirus hominis
Procedure, shortened: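 Polymerase inhibition with full-length NS5B enzyme in a biochemical assay; IC50 averaged from duplicate measurements, at least two determinations.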

[2] = Inhibition of Hepatitis C virus genotype 1b Con1 NS5B RNA dependent RNA polymerase activity using Bright-Glo luciferase substrate by cell-based 1b luciferase reporter assay; set-up: species or system Hepatitis C virus (isolate Con1)
Procedure, shortened: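 Cell-based genotype 1b luciferase reporter replicon assay; EC50 determined in duplicate, values averaged over at least two determinations.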

[3] = Half life in human liver microsomes; type: ADME
[4] = Plasma concentration in rat at 4 mg/kg, po cassette dosing after 1 hr; type: ADME, organism-based; set-up: dose 4 mg/kg, route oral
Procedure, shortened: (§1)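 Cassette screen: mixture of 4 compounds, each at 4 mg/kg, dosed orally to 2 rats; plasma sampled at 1 h and 2 h, solid-phase extracted and quantified by HPLC-UV or LC/MS against calibration standards in blank plasma (LOQ 7 ng/mL).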

[5] = Permeability across apical to basolateral side in human Caco2 cells; type: ADME, cell-based; conditions: Caco-2, read-out: permeability
[6] = Half life in rat liver microsomes; type: ADME
[7] = Plasma concentration in rat at 4 mg/kg, po cassette dosing after 2 hrs; type: ADME, organism-based; set-up: dose 4 mg/kg, route oral; procedure, shortened: as §1
[8] = Mean residence time in rat at 10 mg/kg, po; type: ADME, organism-based; set-up: dose 10 mg/kg, route oral; conditions: in vivo
Procedure, shortened: (§2)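 Single-compound oral PK after overnight fast; 10 mg/kg given as suspension in 0.5% methylcellulose and 0.3% Tween-80, with or without 1% NMP as added solubilizer; N=3 per dose and route. Plasma kept on ice, centrifuged at 4°C, stored near -20°C, extracted by solid phase, quantified by HPLC-UV or LC/MS against blank-plasma standards (LOQ 7 ng/mL); non-compartmental analysis.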

[9] = Half life in rat at 2 mg/kg, iv; type: ADME, organism-based; set-up: dose 2 mg/kg, route intravenous; conditions: in vivo
Procedure, shortened: (§3)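 Fasted animals dosed IV by bolus at 2 mg/kg in 70% PEG-400:30% water; N=3 per dose and route. Plasma separated at 4°C, stored near -20°C, solid-phase extracted, assayed by HPLC-UV or LC/MS with blank-plasma calibration (r2 > 0.99, LOQ 7 ng/mL); parameters from non-compartmental analysis.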

[10] = Oral bioavailability in rat at 10 mg/kg; type: ADME, organism-based; conditions: in vivo; procedure, shortened: as §2
[11] = AUC in rat at 10 mg/kg, po; type: ADME, organism-based; set-up: dose 10 mg/kg, route oral; conditions: plasma; procedure, shortened: as §2
[12] = Cmax in rat at 10 mg/kg, po; type: ADME, organism-based; set-up: dose 10 mg/kg, route oral; conditions: in vivo; procedure, shortened: as §2
[13] = Clearance in rat at 2 mg/kg, iv; type: ADME, organism-based; set-up: dose 2 mg/kg, route intravenous; conditions: in vivo; procedure, shortened: as §3
[14] = Volume of distribution at steady state in rat at 2 mg/kg, iv; type: ADME, organism-based; set-up: dose 2 mg/kg, route intravenous; conditions: in vivo, read-out: Vdss; procedure, shortened: as §3

Compound | IC50 [1] [nM] | EC50 [2] [nM] | half-life [3] [h] | concentration at 1 h [4] [nM] | Papp A→B [5] [×10⁻⁶ cm/s] | concentration at 2 h [7] [nM] | other results
CCOc1cc(NC(=O)C2(NC(=O)c3ccc4c(C5CCCC5)c(-c5nccs5)n(C)c4c3)CCC2)ccc1/C=C/C(=O)O | 150 | 12 | 0.6 |  |  |  | 
Cc1cc(/C=C/C(=O)O)ccc1NC(=O)C1(NC(=O)c2ccc3c(C4CCCC4)c(-c4ccccn4)n(C)c3c2)CCC1 | 370 | 1030 |  |  |  |  | 
CCOc1cc(NC(=O)C2(NC(=O)c3ccc4c(C5CCCC5)c(-c5ccccc5)n(C)c4c3)CCC2)ccc1/C=C/C(=O)O | 410 | 21 |  |  |  |  | 
COc1cc(NC(=O)C2(NC(=O)c3ccc4c(C5CCCC5)c(-c5ccccn5)n(C)c4c3)CCC2)cc(OC)c1/C=C/C(=O)O | 340 | 8 |  | 400 | 17.6 |  | half-life [6]: 0.7 h
CCOc1cc(NC(=O)C2(NC(=O)c3ccc4c(C5CCCC5)c(-c5ncc(Br)cn5)n(C)c4c3)CCC2)ccc1/C=C/C(=O)O | 460 | 19 | 2.57 | 1800 | 13 | 2100 | half-life [6]: 1.73 h
COCCOc1cc(NC(=O)C(C)(C)NC(=O)c2ccc3c(C4CCCC4)c(-c4ncc(Cl)cn4)n(C)c3c2)ccc1/C=C/C(=O)O | 200 | 10 | 2.15 | 200 | 12 |  | 
CCOc1cc(NC(=O)C2(NC(=O)c3ccc4c(C5CCCC5)c(-c5ccccn5)n(C)c4c3)CCC2)ccc1/C=C/C(=O)O | 48 | 24 | 1.07 | 900 | 19 | 400 | 
CC(C)COc1cc(NC(=O)C2(NC(=O)c3ccc4c(C5CCCC5)c(-c5ccccn5)n(C)c4c3)CCC2)ccc1/C=C/C(=O)O | 420 | 55 | > 5 |  |  |  | 
Cn1c(-c2ccccn2)c(C2CCCC2)c2ccc(C(=O)NC3(C(=O)Nc4ccc(/C=C/C(=O)O)c(OCC5CC5)c4)CCC3)cc21 | 250 | 46 | 3.85 |  |  |  | 
CCOc1cc(NC(=O)C2(NC(=O)c3ccc4c(C5CCCC5)c(-c5ncc(Cl)cn5)n(C)c4c3)CC2)ccc1/C=C/C(=O)O | 380 | 34 | 3.25 |  |  |  | 
Cn1c(-c2ccccn2)c(C2CCCC2)c2ccc(C(=O)NC3(C(=O)Nc4ccc(/C=C/C(=O)O)cc4Cl)CCC3)cc21 | 300 |  |  |  |  |  | 
CCOc1cc(NC(=O)C2(NC(=O)c3ccc4c(C5CCCC5)c(-c5cnn(C)c5)n(C)c4c3)CCC2)ccc1/C=C/C(=O)O | 190 | 12 | 0.733 | 400 |  | 100 | 
CC(C)Oc1cc(NC(=O)C2(NC(=O)c3ccc4c(C5CCCC5)c(-c5ccccn5)n(C)c4c3)CCC2)ccc1/C=C/C(=O)O | 110 | 36 | 1.9 | 1300 | 19 | 800 | 
CCOc1cc(NC(=O)C2(NC(=O)c3ccc4c(C5CCCC5)c(-c5ccc(F)cn5)n(C)c4c3)CCC2)ccc1/C=C/C(=O)O | 110 | 16 | 1.2 | 1300 | 17 | 800 | MRT [8]: 3 h; half-life [9]: 1.5 h; bioavailability [10]: 17%; AUC [11]: 6.1 µM·h; Cmax [12]: 2200 nM; clearance [13]: 6.2 mL/min/kg; Vd [14]: 0.42 L/kg
Cn1c(-c2ccccn2)c(C2CCCC2)c2ccc(C(=O)NC3(C(=O)Nc4ccc(/C=C/C(=O)O)c(F)c4)CCC3)cc21 | 61 | 130 |  |  |  |  | 
Cn1c(-c2ccccn2)c(C2CCCC2)c2ccc(C(=O)NC3(C(=O)Nc4ccc(/C=C/C(=O)O)c(O)c4)CCC3)cc21 | 44 | 170 |  |  |  |  | 

Compound | IC50 [1] [nM] | EC50 [2] [nM] | half-life [3] [h] | concentration at 1 h [4] [nM] | Papp A→B [5] [×10⁻⁶ cm/s] | concentration at 2 h [7] [nM] | other results
Cn1c(-c2ccccn2)c(C2CCCC2)c2ccc(C(=O)NC3(C(=O)Nc4c(F)cc(/C=C/C(=O)O)cc4F)CCC3)cc21 | 1320 | > 2800 |  |  |  |  | 
Cn1c(-c2ccccn2)c(C2CCCC2)c2ccc(C(=O)NC3(C(=O)Nc4ccc(/C=C/C(=O)O)cc4F)CCC3)cc21 | 230 | 560 |  |  |  |  | 
CCCOc1cc(NC(=O)C2(NC(=O)c3ccc4c(C5CCCC5)c(-c5ccccn5)n(C)c4c3)CCC2)ccc1/C=C/C(=O)O | 130 | 36 | 2.07 | 400 | 19 | 200 | 
COCCOc1cc(NC(=O)C2(NC(=O)c3ccc4c(C5CCCC5)c(-c5ncc(Cl)cn5)n(C)c4c3)CCC2)ccc1/C=C/C(=O)O | 200 | 13 | > 5 | 1700 | 17 | 1100 | MRT [8]: 4.1 h; half-life [9]: 2.1 h; bioavailability [10]: 16%; AUC [11]: 10.6 µM·h; Cmax [12]: 4100 nM; clearance [13]: 3.7 mL/min/kg; Vd [14]: 0.29 L/kg
Cn1c(-c2ccccn2)c(C2CCCC2)c2ccc(C(=O)NC3(C(=O)Nc4ccc(/C=C/C(=O)O)c(Cl)c4)CCC3)cc21 | 100 | 110 |  |  |  |  | 
COCCOc1cc(NC(=O)C2(NC(=O)c3ccc4c(C5CCCC5)c(-c5ccccn5)n(C)c4c3)CCC2)ccc1/C=C/C(=O)O | 56 | 27 | 1.45 |  |  |  | 
Cn1c(-c2ccccn2)c(C2CCCC2)c2ccc(C(=O)NC3(C(=O)Nc4ccc(/C=C/C(=O)O)cc4O)CCC3)cc21 | 440 | 250 |  |  |  |  | 
CCOc1cc(NC(=O)C2(NC(=O)c3ccc4c(C5CCCC5)c(-c5cnccn5)n(C)c4c3)CCC2)ccc1/C=C/C(=O)O | 48 | 21 | 0.767 |  |  |  | 
Cn1c(-c2ccccn2)c(C2CCCC2)c2ccc(C(=O)NC3(C(=O)Nc4ccc(/C=C/C(=O)O)cc4C(F)(F)F)CCC3)cc21 | 2250 | > 2500 |  |  |  |  | 
CCOc1cc(NC(=O)C(C)(C)NC(=O)c2ccc3c(C4CCCC4)c(-c4ncc(Cl)cn4)n(C)c3c2)ccc1/C=C/C(=O)O | 27 | 8 |  | 500 | 24 | 100 | 
Cn1c(-c2ccccn2)c(C2CCCC2)c2ccc(C(=O)NC3(C(=O)Nc4ccc(/C=C/C(=O)O)c(C(F)(F)F)c4)CCC3)cc21 | 180 | 230 |  |  |  |  | 
Cc1cc(NC(=O)C2(NC(=O)c3ccc4c(C5CCCC5)c(-c5ccccn5)n(C)c4c3)CCC2)ccc1/C=C/C(=O)O | 69 | 79 |  |  |  |  | 
Cn1c(-c2ccccn2)c(C2CCCC2)c2ccc(C(=O)NC3(C(=O)Nc4ccc(/C=C/C(=O)O)c(OC5CCC5)c4)CCC3)cc21 | 280 | 65 | 0.833 |  |  |  | 
CCOc1cc(NC(=O)C2(NC(=O)c3ccc4c(C5CCCC5)c(-c5ccc(Cl)cn5)n(C)c4c3)CCC2)ccc1/C=C/C(=O)O | 330 | 26 | 1.35 | 500 | 18 | 300 | half-life [6]: 1.73 h
COc1cc(NC(=O)C2(NC(=O)c3ccc4c(C5CCCC5)c(-c5ccccn5)n(C)c4c3)CCC2)ccc1/C=C/C(=O)O | 47 | 32 | 1.37 | 1100 |  | 500 | 
CCOc1cc(NC(=O)C2(NC(=O)c3ccc4c(C5CCCC5)c(-c5cccc(N)n5)n(C)c4c3)CCC2)ccc1/C=C/C(=O)O | 330 | 10 | 1.3 | 100 | 9.4 | 100 | 

— ChEMBL document CHEMBL3351932, “Discovery of BI 207524, an indole diamide NS5B thumb pocket 1 inhibitor with improved potency for the potential treatment of chronic hepatitis C virus infection” (J Med Chem, 2014)
